Key:
[1] = Pharmacokinetics of PD98059 following IV injection; type: in vivo, rat
In short: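 Male Sprague-Dawley rats, urethane-anaesthetised, received slow femoral-vein infusion of test compound (0.5 mg/ml, 2 ml, 10% Tween 80/DPBS). Blood drawn at 5, 15, 30, 60, 180 and 360 min into K2-EDTA, plasma stored at −80° C. 100 μl plasma spiked with 7-hydroxyflavone, acetonitrile-precipitated, dried and reconstituted. HPLC against naïve-plasma standards; n=3 (n=1 at 6 h). PK Solver 1-/2-compartment fits; non-compartmental AUC0-t.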

[2] = Organ; type: in vivo, rat; conditions: healthy rats
In short: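 Male Sprague-Dawley rats (6–8 weeks, 275–300 g), urethane-anaesthetised, with a femoral-vein cannula. Test compound at 0.5 mg/ml in 10% Tween 80/sterile 1X DPBS, 2 ml infused slowly. Brain taken at 1 and 3 h (n=3 per time), rinsed, held at −80° C. 200–400 mg homogenised in DPBS with 7-hydroxyflavone internal standard. Cold-acetonitrile precipitation, N2 drying, mobile-phase reconstitution. HPLC-diode array against naïve-tissue standards; mean ± SD.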

[3] = Solubility of PD98059 in the release medium; type: physicochemical; conditions: 0.4% v/v Tween 80 in 1X DPBS, 37° C
[4] = tested on: pERK1/2 expression in PVN; conditions: 1-hour ICV infusion, rats with heart failure; ref [23]; cited from earlier work
[5] = tested on: rats with heart failure; conditions: cited from earlier work
[6] = 1-compartment model, IV 1 mg, healthy rats
[7] = 2-compartment model, IV 1 mg, healthy rats
[8] = non-compartmental analysis, IV 1 mg, healthy rats
[9] = 1-hour ICV infusion, rats with heart failure, ref [23]

COc1cccc(-c2cc(=O)c3ccccc3o2)c1N [PD98059]
AUC0-inf [1, 6]: 76774.83 ng·min/mL
AUC0-t [1, 6]: 76774.82 ng·min/mL
AUMC [1, 6]: 1716754 ng.min^2/ml
C0 [1, 6]: 3433.44 ng/mL
CI [1, 6]: 13.03 mL/min
K [1, 6]: 0.045 min⁻¹
MRT [1, 6]: 0.3727 h
T1/2 [1, 6]: 0.258 h
V [1, 6]: 291.25 mL
Vss [1, 6]: 291.25 mL
A [1, 7]: 3236.5 ng/mL
AUC0-inf [1, 7]: 135064 ng·min/mL
AUC0-t [1, 7]: 131605.22 ng·min/mL
AUMC [1, 7]: 11287504.55 ng.min^2/ml
B [1, 7]: 980.76 ng/mL
C0 [1, 7]: 4217.23 ng/mL
CI [1, 7]: 7.4 mL/min
K10 [1, 7]: 0.031 min⁻¹
K12 [1, 7]: 0.05 min⁻¹
K21 [1, 7]: 0.031 min⁻¹
MRT [1, 7]: 1.393 h
V [1, 7]: 237.12 mL
Vss [1, 7]: 618.76 mL
α [1, 7]: 0.104 min
β [1, 7]: 0.0094 min
AUC0-t ([1]; IV 1 mg PD98059 in solution, NCA): 142720 ng·min/mL
K (elimination rate constant) ([1]; non-compartmental analysis, IV 1 mg PD98059 in 10% Tween 80, healthy rats, plasma): 0.0074 min⁻¹
AUC0-inf [1, 8]: 152980.9 ng·min/mL
AUC0-t [1, 8]: 142723.37 ng·min/mL
AUMC0-inf [1, 8]: 14922241.77 ng.min^2/ml
C0 (plasma concentration at 0 time) [1, 8]: 3863.5 ng/mL
CI (clearance) [1, 8]: 6.54 mL/min
MRT0-inf [1, 8]: 1.626 h
V (volume of distribution) [1, 8]: 885.82 mL
Vss (steady state volume of distribution) [1, 8]: 637.62 mL
T1/2 (plasma half-life) ([1]; non-compartmental analysis, IV 1 mg, healthy rats, plasma): 1.566 h
brain PD98059 level ([2]; 1 hour after IV 1 mg): approximately 410 ng/g
brain PD98059 level ([2]; 3 hours after IV 1 mg): ~76 ng/g
solubility in release medium [3]: approximately 113 μg/ml
pERK1/2 expression in PVN [4]: decreased
neuronal excitation in PVN [5, 9]: decreased
renal sympathetic nerve activity [5, 9]: decreased
plasma norepinephrine (index of overall sympathetic nerve activity) ([5]; chronic (4 week) ICV infusions, heart failure rats, ref [19]): reduced

From publication PMC7647946 (Drug delivery and translational research, 2021)
